Assay results gathered from unrelated publications.
Lines come from different studies, so protocols differ. pIC50, pKi: −log10 of the molar value.
Read-out: enzyme activity
Action: inhibitor
gag-pol reverse transcriptase: Gag-Pol polyprotein, reverse transcriptase (gag-pol, Human immunodeficiency virus type 1 group M subtype B, UniProt P04585)
gag-pol protease: Gag-Pol polyprotein, protease (gag-pol, Human immunodeficiency virus type 1 group M subtype B, UniProt P04585)

SMILES | target | method | quantity | result
O=C1c2c(O)ccc(O)c2C(=O)c2c(NCCNCCO)ccc(NCCNCCO)c21 | gag-pol reverse transcriptase | – | pIC50 | 5.20
C[C@H](Cn1cnc2c(N)ncnc21)OCP(=O)(O)O | gag-pol reverse transcriptase | – | pIC50 | 6.02
N#Cc1cn(Cc2ccccc2)c2ncc(Br)cc12 | gag-pol reverse transcriptase | FRET | pIC50 | < 4.00
CC(C)CN(C[C@@H](O)[C@H](Cc1ccccc1)NC(=O)O[C@H]1CCO[C@H]2OCC[C@H]21)S(=O)(=O)c1ccc(B(O)O)cc1 | gag-pol protease | – | pKi | 11.68
CC[C@H](C)[C@H]1C(OC(C)(C)C)=CC(=O)N1[C@H]1CCN(C2=CC(=O)N([C@H]3CCN(C4=CC(=O)N[C@H]4CC(C)C)C3)[C@H]2C)C1 | gag-pol protease | fluorescence | pIC50 | 3.95
C=CCCOc1ccc(C[C@H](NC(=O)c2cccc(O)c2CCC=C)[C@H](O)CN(CC(C)C)S(=O)(=O)c2ccc(OC)cc2)cc1 | gag-pol protease | – | pKi | 8.15
O=C(O)Cc1ccc(O)c(O)c1 | Gag-Pol polyprotein, integrase (gag-pol, Human immunodeficiency virus type 1 group M subtype B, UniProt P04585) | – | pIC50 | < 4.60
C=CCCCCOc1ccc(C[C@H](NC(=O)c2cccc(O)c2CCC=C)[C@H](O)CN(CC(C)C)S(=O)(=O)c2ccc(OC)cc2)cc1 | gag-pol protease | – | pKi | 7.52
CC(=O)c1cc2c(-c3ccc(N(C)C)cc3)c3c(nc2[nH]1)-c1ccccc1C3=O | gag-pol reverse transcriptase | FRET | pIC50 | < 5.00
COc1ccc(S(=O)(=O)N(CC(C)C)C[C@@H](O)[C@H](Cc2ccccc2)NC(=O)OC2CO[C@H]3OCC(F)(F)[C@@H]23)cc1 (stereo partly shown) | gag-pol protease | – | pKi | 10.66
CC(C)C[C@H]1C(N2CC[C@H](N3C(=O)C=C(OC(C)(C)C)[C@@H]3C)C2)=CC(=O)N1[C@H]1CCN(C2=CC(=O)N[C@H]2Cc2ccccc2)C1 | gag-pol protease | fluorescence | pIC50 | 4.26
COc1ccc(S(=O)(=O)N(CC(C)C)C[C@@H](O)[C@@H]2Cc3ccc(cc3)OCCCC=CCCc3c(O)cccc3C(=O)N2)cc1 | gag-pol protease | – | pKi | 8.00
C=CCn1cc(C#N)c2cc(C#N)cnc21 | gag-pol reverse transcriptase | FRET | pIC50 | < 4.00
